Reference: PMC2664388 (Pharmaceutical research, 2008)
Read-outs that look alike come from different tables or passages of the source.

Key:
[1] = Aqueous solubility, shake flask method; format: physicochemical; conditions: 25°C, 24h
[2] = ref 21 Serra et al., cited from earlier work
[3] = oral administration, cumulative urinary recovery; ref 14 Ameer et al.; cited from earlier work
[4] = Phase solubility with HP-β-CD; format: physicochemical
[5] = sonicated 15min, equilibration 4 days; ref 29 Tommasini et al.; cited from earlier work
[6] = Corneal permeation, side-bi-side diffusion apparatus; format: in vitro ADME, New Zealand albino rabbits; conditions: for Transcorneal permeability: 150μM in DPBS with 5% HP-β-CD, 34°C
[7] = Transscleral permeation, Valia-Chein side-bi-side cells; format: in vitro ADME, New Zealand albino rabbits; conditions: 150μM in DPBS with 5% HP-β-CD, 37°C
[8] = Stability in ocular tissue homogenates; format: in vitro ADME, New Zealand albino rabbits; conditions: 37°C, after 15h, 1mg/mL protein
[9] = sonicated 15min, equilibration 4 days; ref 29 Tommasini et al.; cited from earlier work; remark: listed apart in the source
[10] = pH solution stability in buffers; format: physicochemical
Outline: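 Test compound (25 μL of a 1 mg/mL stock) was added to 5 mL of USP buffer pre-equilibrated at 25 or 40°C. Content was measured by RP-HPLC on a C18 column with UV at 284 nm. The mobile phase was 20 mM KH2PO4 (pH 2.5) and acetonitrile at 75:25, run at 1 mL/min.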

[11] = Permeation across sclera/choroid/RPE, Valia-Chein side-bi-side cells; conditions: for Permeability across sclera/choroid/RPE: 150μM in DPBS with 5% HP-β-CD, 37°C
[12] = Trans-epithelial electrical resistance; format: in vitro ADME, New Zealand albino rabbits; conditions: transport buffers with or without 5% HP-β-CD, 3h

COc1ccc([C@@H]2CC(=O)c3c(O)cc(O[C@@H]4O[C@H](CO[C@@H]5O[C@@H](C)[C@H](O)[C@@H](O)[C@H]5O)[C@@H](O)[C@H](O)[C@H]4O)cc3O2)cc1O [hesperidin, hesperetin 7-rutinoside]
Saturation Solubility ([1]; Water (0% HP-β-CD)): 4.95 ± 0.99 µg/mL
Saturation Solubility ([1]; pH 1.21, 200 mM buffer): 4.15 ± 0.34 µg/mL
Saturation Solubility ([1]; pH 3.11, 200 mM buffer): 8.44 ± 0.47 µg/mL
Saturation Solubility ([1]; pH 5.12, 200 mM buffer): 5.96 ± 1.92 µg/mL
Saturation Solubility ([1]; pH 7.48, 200 mM buffer): 5.26 ± 0.31 µg/mL
Saturation Solubility ([1]; pH 9.11, 200 mM buffer): 8.93 ± 0.73 µg/mL
pKa ([2]; all of the alcoholic hydroxyl groups): greater than 11.5
pKa ([2]; two phenolic hydroxyl groups): 10±0.2
Bioavailability [3]: < 25%
Fold Increase in solubility ([4]; 1 %w/v HP-β-CD): 9
Hesperidin Solubility ([4]; 1 %w/v HP-β-CD in water, 25°C, 24h): 42.97 ± 4.28 µg/mL
Fold Increase in solubility ([4]; 2.5 %w/v HP-β-CD): 18
Hesperidin Solubility ([4]; 2.5 %w/v HP-β-CD in water, 25°C, 24h): 83.34 ± 6.34 µg/mL
Fold Increase in solubility ([4]; 5 %w/v HP-β-CD): 37
Hesperidin Solubility ([4]; 5 %w/v HP-β-CD in water, 25°C, 24h): 169.90 ± 25.36 µg/mL
Fold Increase in solubility ([4]; 7.5 %w/v HP-β-CD): 48
Hesperidin Solubility ([4]; 7.5 %w/v HP-β-CD in water, 25°C, 24h): 219.03 ± 15.62 µg/mL
Fold Increase in solubility ([4]; 10 %w/v HP-β-CD): 55
Hesperidin Solubility ([4]; 10 %w/v HP-β-CD in water, 25°C, 24h): 252.77 ± 8.81 µg/mL
Fold Increase in solubility ([4]; 15 %w/v HP-β-CD): 76
Hesperidin Solubility ([4]; 15 %w/v HP-β-CD in water, 25°C, 24h): 348.55 ± 5.28 µg/mL
Hesperidin Solubility ([4]; 20 %w/v HP-β-CD in water, 25°C, 24h): 431.97 ± 0.43 µg/mL
Binding constant (K) with HP-β-CD, 1:1 complex ([4]; from phase solubility plot, 25°C, 24h): 625 ± 78 M⁻¹
Binding constant with HP-β-CD [5]: 60 M⁻¹
Transcorneal permeability ([6]; apical to basolateral (A-B)): 1.11±0.86×10^−6 cm/s
Transcorneal permeability ([6]; basolateral to apical (B-A)): 1.16±0.05×10^−6 cm/s
Permeability across sclera alone [7]: 10.2±2.1×10^−6 cm/s
Hesperetin generation, or decrease in hesperidin concentrations, in the homogenates [8]: not observed
Intrinsic solubility [9]: 36 µM
Stability in aqueous solutions (decrease in hesperidin content) ([10]; pH 1.2, 3, 5, 7.4, 25 and 40°C, upto 2 months): did not demonstrate any decrease
Degradation rate constant ([10]; pH 9, 25°C): 0.03 day⁻¹
Half-life ([10]; pH 9, 25°C): 23 days
Degradation rate constant ([10]; pH 9, 40°C): 0.15 day⁻¹
Half-life ([10]; pH 9, 40°C): 4.5 days
Permeability across sclera/choroid/RPE ([11]; RPE to sclera (R-S) direction): 1.52±0.78×10^−6 cm/s
Permeability across sclera/choroid/RPE ([11]; sclera to RPE (S-R) direction): 0.82±0.69×10^−6 cm/s

OCC(O)C(O)C(O)C(O)[14CH2]O (stereo not drawn) [[^14C]mannitol]
Mean percent cumulative amount transported per hour across the cornea ([6]; 0.5 μCi/mL, 3h experiment): 1±0.15 percent per hour
Mean percent cumulative amount transported per hour across the sclera/choroid/RPE ([11]; 0.5 μCi/mL): 0.1±0.04 percent per hour

CC(O)COC[C@H]1O[C@@H]2O[C@H]3[C@H](O)[C@@H](O)[C@@H](O[C@H]4[C@H](O)[C@@H](O)[C@@H](O[C@H]5[C@H](O)[C@@H](O)[C@@H](O[C@H]6[C@H](O)[C@@H](O)[C@@H](O[C@H]7[C@H](O)[C@@H](O)[C@@H](O[C@H]8[C@H](O)[C@@H](O)[C@@H](O[C@H]1[C@H](O)[C@H]2O)O[C@@H]8COCC(C)O)O[C@@H]7COCC(C)O)O[C@@H]6COCC(C)O)O[C@@H]5COCC(C)O)O[C@@H]4COCC(C)O)O[C@@H]3COCC(C)O (stereo partly drawn) [HP-β-CD, 2-hydroxypropyl-beta-cyclodextrin]
TEER of corneas [12]: 5±0.3 KΩcm^2
